Results from ChEMBL document CHEMBL1139471, “Antitumor polycyclic acridines. 17. Synthesis and pharmaceutical profiles of pentacyclic acridinium salts designed to destabilize telomeric integrity” (J Med Chem, 2005).

Tests used:
[1] = Inhibition of telomerase by TRAP assay; design: species or system Homo sapiens
[2] = Stability in RPMI tissue culture medium at 37 degC after 72 hrs; type: ADME
Method in brief: (§1)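 Drug at 10 μM in RPMI containing 10% FBS without cells, held at 37 °C up to 72 h. Monitored by absorbance at λmax and spectrum shape, and by HPLC of aliquots for loss of parent and appearance of new peaks. LC-MS run on the 72 h sample.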

[3] = Metabolic stability in Sprague-Dawley rat liver microsomes assessed as drug remaining after 4 hrs
[4] = Aqueous solubility at 25 degC; type: physicochemical; details: water
[5] = Selectivity index, ratio of mean GI50 for NCI60 cell panel to IC50 for telomerase; type: functional, Homo sapiens
Method in brief: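 Selectivity index calculated as mean GI50 (NCI 60 panel, 2-day exposure) divided by the telomerase IC50 from the TRAP assay.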

[6] = Growth inhibition of NCI60 cell panel; type: functional; details: Homo sapiens
Method in brief: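 NCI 60 human tumor cell panel with a 2-day drug exposure; mean GI50 reported.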

A549 = experiment: Stability in RPMI tissue culture medium at 37 degC incubated with human A549 cells at 0.5 uM after 72 hrs; type: ADME, cell-based; details: a549, 72 h
Method in brief: (§2)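 A549 or MCF-7 cells seeded at 5 × 10^5 per flask and attached overnight in RPMI with 10% serum at 37 °C. Medium then replaced with medium containing 0.5 μM drug. Medium sampled in triplicate at 0, 24, 48 and 72 h, deproteinized with acetonitrile. Isocratic C18 HPLC, fluorescence detection ex 483/em 543 nm. Drug peak height given as % of time zero; mean and SD of two flasks.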

[7] = Stability in RPMI tissue culture medium at 37 degC at 10 uM after 72 hrs; type: ADME; method in brief: as §1
[8] = Stability in RPMI tissue culture medium at 37 degC incubated with human MCF7 cells at 0.5 uM after 72 hrs; type: ADME, cell-based; details: read-out: Stability; method in brief: as §2
Liver microsomes = experiment: Metabolic stability in Sprague-Dawley rat liver microsomes at 2 uM after 4 hrs; type: ADME, Microsome
Method in brief: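 Pooled male Sprague-Dawley rat liver microsomes (0.5 mg/mL protein) in 100 mM potassium phosphate pH 7.4 with 5 mM MgCl2 and 1 mM NADPH. Drug at 2 μM final, diluted from a DMSO stock, incubated 4 h at 37 °C. Stopped with cold acetonitrile, then reverse-phase C18 HPLC of the parent peak. Controls: P450-null human lymphoblast microsomes for protein binding; DF 203 for microsomal activity.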

Structure (SMILES)	IC50 [1]	Selectivity index [5]	GI50 [6]	further results
COC(=O)CCc1ccc2c(c1)c1cccc3c1c([n+]2C)-c1ccccc1N3C	3020 nM	–	–	–
COS(=O)(=O)[O-].Cc1cc2c3c([n+](C)c4ccc(F)cc4c3c1)-c1cc(F)ccc1N2C	330 nM	40	13.2 µM	Stability [2]: Stable; remaining at 4 h [3]: 81%; solubility [4]: 5000 µM
COc1cc2c3c([n+](C)c4ccc(/C=C/C(=O)N5CCOCC5)cc4c3c1)-c1ccccc1N2C	–	–	9.33 µM	–
CC(=O)OCCCc1cc2c3c([n+](C)c4ccc(/C=C/C(=O)N5CCOCC5)cc4c3c1)-c1ccccc1N2C.[I-]	380 nM	72.4	27.5 µM	Activity (A549): Not Active; Activity [7]: Not Active
CN1c2ccccc2-c2c3c1cc(/C=C/C(=O)N1CCOCC1)cc3c1cc(Cl)ccc1[n+]2C	–	–	12 µM	–
CC(=O)OCCCc1ccc2c(c1)N(C)c1cc(CCCOC(C)=O)cc3c1c-2[n+](C)c1ccccc31.[I-]	2300 nM	1.45	3.31 µM	–
COC(=O)/C=C/c1ccc2c(c1)c1cccc3c1c([n+]2C)-c1ccccc1N3C	200 nM	–	–	–
COc1cc2c3c([n+](C)c4ccccc4c3c1)-c1ccc(/C=C/C(=O)N3CCOCC3)cc1N2C.[I-]	2180 nM	2	43.7 µM	–
CC(=O)Nc1ccc2c3cccc4c3c([n+](C)c2c1)-c1ccccc1N4C.[I-]	380 nM	31.6	12 µM	Stability [2]: Stable; remaining at 72 h, 0.5 µM [8]: 43%; remaining at 4 h [3]: 69%
CC(=O)OCCCc1cc2c3c([n+](C)c4ccc(CCCOC(C)=O)cc4c3c1)-c1ccccc1N2C.[I-]	3220 nM	1.2	3.8 µM	–
CN1c2ccccc2-c2c3c1cccc3c1ccccc1[n+]2C.[I-]	380 nM	3.4	1.29 µM	–
COS(=O)(=O)[O-].Cc1ccc2c(c1)-c1c3c(cc(C)cc3c3cc(C)ccc3[n+]1C)N2C	250 nM	1.8	0.41 µM	–
COC(=O)/C=C/c1ccc2c(c1)N(C)c1cc(OC)cc3c1c-2[n+](C)c1ccccc31	> 1000 nM	–	4.58 µM	–
CN1c2ccccc2-c2c3c1cccc3c1cc(/C=C/C(=O)N3CCOCC3)ccc1[n+]2C.[I-]	370 nM	183	68 µM	Stability [2]: Stable; Activity (Liver microsomes): 66%; solubility [4]: 1000 µM
COc1cc2c3c([n+](C)c4ccccc4c3c1)-c1ccc(/C=C/C(=O)N3CCN(C(C)=O)CC3)cc1N2C	–	–	93.3 µM	–
